Measured values from paper PMC5730044 (International journal of medical microbiology : IJMM, 2014).
Values after ≈ are worked out from the molar mass of the structure shown. Counter-ions that a name gives are not always drawn.

Tests used:
[1] = biological target: recombinant NanA of DSM20566 (Streptococcus pneumoniae, UniProt P62575); assay type: biochemical, S. pneumoniae; conditions: read-out: substrate affinity (Km) of rNanA; substrate 4-MUNANA
S. pneumoniae DSM14378 [2] = assay: Biofilm inhibition assay; assay type: cell-based; conditions: DSM14378, TSB, 24 h
[3] = tested on: pneumococcal NA of strain CJ9400; assay: Lectin-based hemagglutination; assay type: cell-based, S. pneumoniae; conditions: minimal NA inhibitory concentration
[4] = tested on: pneumococcal NA of strain D39; assay: Lectin-based hemagglutination; assay type: cell-based, S. pneumoniae; conditions: for Inhibitory concentration (HA assay): minimal NA inhibitory concentration, strain D39
S. pneumoniae CF6937 [5] = assay: Minimal bactericidal concentration; assay type: cell-based; conditions: viability reduced by ≥99.9%
S. pneumoniae DSM20566 [6] = assay: Minimal bactericidal concentration; assay type: cell-based; conditions: viability reduced by ≥99.9%
S. pneumoniae [7] = assay: Bactericidal activity, studied pneumococci; assay type: cell-based; conditions: for concentration up to which no inhibitory or bactericidal activity was exhibited: maximum tested concentration
S. pneumoniae BC7326 [8] = assay: Minimal bactericidal concentration; assay type: cell-based; conditions: viability reduced by ≥99.9%
S. pneumoniae PN8828 [9] = assay: Biofilm inhibition assay; assay type: cell-based; conditions: PN8828, TSB, 24 h
S. pneumoniae BC7326 [10] = assay: Biofilm inhibition assay; assay type: cell-based; conditions: BC7326, TSB, 24 h
S. pneumoniae CJ9400 [11] = assay: Minimal bactericidal concentration; assay type: cell-based; conditions: viability reduced by ≥99.9%
S. pneumoniae BC57 [12] = assay: Biofilm inhibition assay; assay type: cell-based; conditions: BC57, TSB, 24 h
S. pneumoniae DSM20566 [13] = assay: Biofilm inhibition assay; assay type: cell-based; conditions: DSM20566, TSB, 24 h
S. pneumoniae CJ9400 [14] = assay: Biofilm inhibition assay; assay type: cell-based; conditions: CJ9400, TSB, 24 h
S. pneumoniae DSM14378 [15] = assay: Minimal bactericidal concentration; assay type: cell-based; conditions: viability reduced by ≥99.9%
[16] = tested on: pneumococcal NA of strain DSM20566; assay: Lectin-based hemagglutination; assay type: cell-based, S. pneumoniae; conditions: minimal NA inhibitory concentration
S. pneumoniae CF8919 [17] = assay: Biofilm inhibition assay; assay type: cell-based; conditions: CF8919, TSB, 24 h
[18] = tested on: pneumococcal adherence to pulmonary epithelial A549 cells; conditions: DSM20566 and PN8828
S. pneumoniae CF6937 [19] = assay: Biofilm inhibition assay; assay type: cell-based; conditions: CF6937, TSB, 24 h
S. pneumoniae D39 [20] = assay: Minimal bactericidal concentration; assay type: cell-based; conditions: viability reduced by ≥99.9%
S. pneumoniae D39 [21] = assay: Biofilm inhibition assay; assay type: cell-based; conditions: D39, TSB, 24 h
pneumococcal NA [22] = biological target: T1, pneumococcal NA (Streptococcus pneumoniae, UniProt P62575); assay type: biochemical, S. pneumoniae
S. pneumoniae BC7326 [23] = assay: Broth microdilution assay; assay type: cell-based; conditions: Streptococcus pneumoniae, BC7326, 18 h, read-out: 90% minimal inhibitory concentration
S. pneumoniae DSM20566 [24] = assay: Broth microdilution assay; assay type: cell-based; conditions: Streptococcus pneumoniae, DSM20566, 18 h, read-out: 90% minimal inhibitory concentration
S. pneumoniae DSM14378 [25] = assay: Broth microdilution assay; assay type: cell-based; conditions: Streptococcus pneumoniae, DSM14378, 18 h, read-out: 90% minimal inhibitory concentration
S. pneumoniae PN8828 [26] = assay: Broth microdilution assay; assay type: cell-based; conditions: Streptococcus pneumoniae, PN8828, 18 h, read-out: 90% minimal inhibitory concentration
S. pneumoniae D39 [27] = assay: Broth microdilution assay; assay type: cell-based; conditions: Streptococcus pneumoniae, D39, 18 h, read-out: 90% minimal inhibitory concentration
S. pneumoniae CF8919 [28] = assay: Broth microdilution assay; assay type: cell-based; conditions: Streptococcus pneumoniae, CF8919, 18 h, read-out: 90% minimal inhibitory concentration
S. pneumoniae CF6937 [29] = assay: Broth microdilution assay; assay type: cell-based; conditions: Streptococcus pneumoniae, CF6937, 18 h, read-out: 90% minimal inhibitory concentration
S. pneumoniae BC57 [30] = assay: Broth microdilution assay; assay type: cell-based; conditions: Streptococcus pneumoniae, BC57, 18 h, read-out: 90% minimal inhibitory concentration
S. pneumoniae CJ9400 [31] = assay: Broth microdilution assay; assay type: cell-based; conditions: Streptococcus pneumoniae, CJ9400, 18 h, read-out: 90% minimal inhibitory concentration
S. pneumoniae [32] = assay: Broth microdilution assay; assay type: cell-based; conditions: Streptococcus pneumoniae, read-out: MIC90 values
Outline: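 Pneumococci were pre-grown in BHI with gentle shaking at 37°C for 4–5 h (mid-exponential), adjusted to McFarland 0.5 (1.5 × 10^8 cfu/mL) and diluted 50× in BHI. 50 µL bacteria plus 100 µL of two-fold compound dilutions (top 50 or 200 µM) in BHI were run in duplicate, overnight at 37°C, 5% CO₂. OD620 at 18 h minus 0 h was taken relative to no-compound growth control; MIC90 is 90% turbidity reduction.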

pneumococcal NA [33] = biological target: T1, pneumococcal NA; assay type: biochemical, S. pneumoniae; conditions: precipitated total proteins of all strains
pneumococcal NA [34] = biological target: T1, pneumococcal NA; conditions: ref Gut et al., 2011; cited from earlier work

T1 sequence (P62575 54-1006): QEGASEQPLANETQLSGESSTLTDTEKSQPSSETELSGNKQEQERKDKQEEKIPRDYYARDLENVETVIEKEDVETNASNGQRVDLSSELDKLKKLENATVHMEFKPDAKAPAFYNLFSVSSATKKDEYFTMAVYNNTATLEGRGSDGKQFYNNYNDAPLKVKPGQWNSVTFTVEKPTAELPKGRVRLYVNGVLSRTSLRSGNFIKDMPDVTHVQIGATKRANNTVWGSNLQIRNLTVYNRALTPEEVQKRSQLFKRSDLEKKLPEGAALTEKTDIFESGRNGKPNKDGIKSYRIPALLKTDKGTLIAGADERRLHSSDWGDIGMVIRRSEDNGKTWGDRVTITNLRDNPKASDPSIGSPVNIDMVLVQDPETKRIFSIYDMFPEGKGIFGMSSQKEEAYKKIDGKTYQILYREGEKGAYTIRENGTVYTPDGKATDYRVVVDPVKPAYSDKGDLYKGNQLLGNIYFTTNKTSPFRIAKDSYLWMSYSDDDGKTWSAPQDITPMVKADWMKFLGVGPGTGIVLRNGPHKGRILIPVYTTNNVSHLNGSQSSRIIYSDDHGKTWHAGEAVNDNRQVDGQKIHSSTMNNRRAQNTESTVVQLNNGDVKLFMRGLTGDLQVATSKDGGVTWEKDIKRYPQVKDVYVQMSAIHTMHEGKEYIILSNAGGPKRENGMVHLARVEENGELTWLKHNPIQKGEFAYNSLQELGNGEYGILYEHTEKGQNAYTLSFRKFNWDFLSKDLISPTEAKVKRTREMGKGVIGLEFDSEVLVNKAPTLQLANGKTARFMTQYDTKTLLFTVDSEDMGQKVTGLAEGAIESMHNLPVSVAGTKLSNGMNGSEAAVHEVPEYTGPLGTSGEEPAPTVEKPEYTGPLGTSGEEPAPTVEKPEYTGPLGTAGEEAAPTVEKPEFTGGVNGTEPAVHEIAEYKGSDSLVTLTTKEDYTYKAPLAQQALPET
Chain of recombinant NanA of DSM20566 (P62575 116-1035 limits assumed): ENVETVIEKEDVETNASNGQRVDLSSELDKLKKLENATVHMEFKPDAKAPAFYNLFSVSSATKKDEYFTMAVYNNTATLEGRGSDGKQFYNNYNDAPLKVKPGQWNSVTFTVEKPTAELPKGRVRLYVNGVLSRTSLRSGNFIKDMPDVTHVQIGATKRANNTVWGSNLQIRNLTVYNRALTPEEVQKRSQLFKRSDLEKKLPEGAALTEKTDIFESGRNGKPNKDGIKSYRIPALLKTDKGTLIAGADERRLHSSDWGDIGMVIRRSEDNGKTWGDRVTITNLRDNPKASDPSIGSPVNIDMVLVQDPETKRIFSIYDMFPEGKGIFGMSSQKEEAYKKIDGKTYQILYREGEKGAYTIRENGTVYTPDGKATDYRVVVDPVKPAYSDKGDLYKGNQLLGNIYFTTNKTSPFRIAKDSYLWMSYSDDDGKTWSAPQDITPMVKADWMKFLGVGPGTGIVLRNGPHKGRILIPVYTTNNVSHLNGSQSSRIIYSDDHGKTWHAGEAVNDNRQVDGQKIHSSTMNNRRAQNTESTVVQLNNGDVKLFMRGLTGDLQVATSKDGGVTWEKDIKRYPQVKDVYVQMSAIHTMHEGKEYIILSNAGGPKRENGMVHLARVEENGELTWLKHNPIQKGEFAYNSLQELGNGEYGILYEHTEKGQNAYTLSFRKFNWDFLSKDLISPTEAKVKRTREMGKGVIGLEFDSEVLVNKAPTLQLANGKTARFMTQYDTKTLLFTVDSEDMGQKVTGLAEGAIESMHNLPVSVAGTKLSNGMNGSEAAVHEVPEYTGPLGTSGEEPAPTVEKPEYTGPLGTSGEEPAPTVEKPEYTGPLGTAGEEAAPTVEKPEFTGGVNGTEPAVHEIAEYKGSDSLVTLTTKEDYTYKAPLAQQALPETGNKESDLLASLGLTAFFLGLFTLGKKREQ

Structure (SMILES)	90% minimal biofilm inhibitory concentration (S. pneumoniae DSM14378 [2]) [µM]	Inhibitory concentration (HA assay) [3] [µM]	Inhibitory concentration (HA assay) [4] [µM]	Bactericidal concentration (S. pneumoniae CF6937 [5]) [µM]	Bactericidal concentration (S. pneumoniae DSM20566 [6]) [µM]	Bactericidal concentration (S. pneumoniae BC7326 [8]) [µM]	90% minimal biofilm inhibitory concentration (S. pneumoniae PN8828 [9]) [µM]	90% minimal biofilm inhibitory concentration (S. pneumoniae BC7326 [10]) [µM]	Bactericidal concentration (S. pneumoniae CJ9400 [11]) [µM]	90% minimal biofilm inhibitory concentration (S. pneumoniae BC57 [12]) [µM]	90% minimal biofilm inhibitory concentration (S. pneumoniae DSM20566 [13]) [µM]	90% minimal biofilm inhibitory concentration (S. pneumoniae CJ9400 [14]) [µM]	Bactericidal concentration (S. pneumoniae DSM14378 [15]) [µM]	Inhibitory concentration (HA assay) [16] [µM]	90% minimal biofilm inhibitory concentration (S. pneumoniae CF8919 [17]) [µM]	90% minimal biofilm inhibitory concentration (S. pneumoniae CF6937 [19]) [µM]	Bactericidal concentration (S. pneumoniae D39 [20]) [µM]	90% minimal biofilm inhibitory concentration (S. pneumoniae D39 [21]) [µM]	MIC (S. pneumoniae BC7326 [23]) [µM]	MIC (S. pneumoniae DSM20566 [24]) [µM]	further results
CC(=O)N[C@H]1[C@H]([C@H](O)[C@H](O)CO)O[C@@](Oc2ccc3c(C)cc(=O)oc3c2)(C(=O)O)C[C@@H]1O [4-MUNANA, 2′-(4-methylumbelliferyl)-α-D-N-acetylneuraminic acid sodium salt hydrate]	–	–	–	–	–	–	–	–	–	–	–	–	–	–	–	–	–	–	–	–	Km [1]: 23.6 µM
CC(=O)N[C@H]1[C@H]([C@H](O)[C@H](O)CO)OC(C(=O)O)=C[C@@H]1O [DANA, 2,3-dehydro-2-deoxy-N-acetylneuraminic acid]	> 50	15.4 ± 10.8	> 100	> 50	> 50	> 50	> 50	> 50	> 50	> 50	> 50	> 50	> 50	45.3 ± 30.6	> 50	> 50	> 50	> 50	–	–	activity in HA assay (in words) ([4]; reference strain D39): no activity; concentration up to which no inhibitory or bactericidal activity was exhibited (S. pneumoniae [7]): > 50 µM; effect on adhesion of pneumococci to A549 cells (in words) [18]: did not reduce pneumococcal adherence
O=C(CCc1ccccc1)C[C@@H]1C[C@@H](c2ccccc2)c2c(cc(/C=C/c3ccccc3)oc2=O)O1 [katsumadain A]	> 50	0.7 ± 0.4	1.0 ± 0.0	> 50	> 50	> 50	> 50	> 50	> 50	> 50	> 50	> 50	> 50	3.2 ± 0.0	> 50	> 50	> 50	> 50	> 50	> 50	IC50 (pneumococcal NA [22]; read-out: IC50, CL-based assay, range among the strains): 310 to 1610 nM; MIC (S. pneumoniae DSM14378 [25]): > 50 µM; concentration up to which no inhibitory or bactericidal activity was exhibited (S. pneumoniae [7]): > 50 µM; MIC (S. pneumoniae PN8828 [26]): > 50 µM; MIC (S. pneumoniae D39 [27]): > 50 µM; MIC (S. pneumoniae CF8919 [28]): > 50 µM; MIC (S. pneumoniae CF6937 [29]): > 50 µM; effect on adhesion of pneumococci to A549 cells (in words) [18]: did not reduce pneumococcal adherence; MIC (S. pneumoniae BC57 [30]): > 50 µM; MIC (S. pneumoniae CJ9400 [31]): > 50 µM
CO[C@H]1/C=C/O[C@@]2(C)Oc3c(C)c(O)c4c(O)c(c(/C=N/N5CCN(C)CC5)c(O)c4c3C2=O)NC(=O)/C(C)=C\C=C\[C@H](C)[C@H](O)[C@@H](C)[C@@H](O)[C@@H](C)[C@H](OC(C)=O)[C@@H]1C [rifampicin]	0.014 ± 0.008	–	–	0.05 ± 0.03	1.97 ± 1.23	0.08 ± 0.03	0.011 ± 0.007	0.016 ± 0.010	0.23 ± 0.16	0.012 ± 0.001	0.049 ± 0.030	0.003 ± 0.001	0.14 ± 0.06	–	0.006 ± 0.004	0.020 ± 0.002	0.22 ± 0.09	0.013 ± 0.002	0.016 ± 0.005 (≈ 0.0132 µg/mL)	0.041 ± 0.011 (≈ 0.0337 µg/mL)	MIC (S. pneumoniae DSM14378 [25]): 0.031 ± 0.023 µM (≈ 0.0255 µg/mL); factor of reduction of viability of pneumococci (S. pneumoniae [7]; within 18 h): > 1000; MIC (S. pneumoniae PN8828 [26]): 0.005 ± 0.001 µM (≈ 0.00411 µg/mL); MIC (S. pneumoniae D39 [27]): 0.021 ± 0.002 µM (≈ 0.0173 µg/mL); MIC (S. pneumoniae CF8919 [28]): 0.009 ± 0.001 µM (≈ 0.00741 µg/mL); MIC (S. pneumoniae CF6937 [29]): 0.034 ± 0.028 µM (≈ 0.028 µg/mL); MIC (S. pneumoniae BC57 [30]): 0.012 ± 0.002 µM (≈ 0.00988 µg/mL); MIC (S. pneumoniae CJ9400 [31]): 0.032 ± 0.03 µM (≈ 0.0263 µg/mL); MIC90 (S. pneumoniae [32]): 0.01 to 0.04 µM (≈ 0.00823 to 0.0329 µg/mL)
CC(=O)N[C@H]1[C@H]([C@H](O)[C@H](O)CO)OC(C(=O)O)=C[C@@H]1N=C(N)N [zanamivir]	> 50	>100	>100	> 50	> 50	> 50	> 50	> 50	> 50	> 50	> 50	> 50	> 50	>100	> 50	> 50	> 50	> 50	> 50	> 50	inhibition of NA activity, CL-based assay (in words) (pneumococcal NA [22]; data not shown): inefficacy; MIC (S. pneumoniae DSM14378 [25]): > 50 µM; MIC (S. pneumoniae PN8828 [26]): > 50 µM; MIC (S. pneumoniae D39 [27]): > 50 µM; MIC (S. pneumoniae CF8919 [28]): > 50 µM; MIC (S. pneumoniae CF6937 [29]): > 50 µM; MIC (S. pneumoniae BC57 [30]): > 50 µM; inhibition of NA activity, FL-based assay (in words) (pneumococcal NA [33]): did not show an effect; MIC (S. pneumoniae CJ9400 [31]): > 50 µM; inhibitory potency to pneumococcal NA (in words) (pneumococcal NA [34]): weak
